Results: ChEMBL document CHEMBL4732214, “Highly Selective Y Receptor Antagonist Binds in an Allosteric Binding Pocket” (J Med Chem, 2021)
Active and inactive are the calls of the source. The rule behind the calls is not given here.

Legend:
[1] = molecular target: T1, Neuropeptide Y receptor type 1 (Homo sapiens) (UniProt P25929); test: Allosteric antagonist activity at […]-tagged human NPY1R expressed in COS7 cells co-expressing Gqi5-alpha assessed as inhibition of NPY-induced Ca2+ flux at 30 uM by Fluo-2 AM dye based fluorescent assay; type: functional, cell-based
T1 sequence (whole entry): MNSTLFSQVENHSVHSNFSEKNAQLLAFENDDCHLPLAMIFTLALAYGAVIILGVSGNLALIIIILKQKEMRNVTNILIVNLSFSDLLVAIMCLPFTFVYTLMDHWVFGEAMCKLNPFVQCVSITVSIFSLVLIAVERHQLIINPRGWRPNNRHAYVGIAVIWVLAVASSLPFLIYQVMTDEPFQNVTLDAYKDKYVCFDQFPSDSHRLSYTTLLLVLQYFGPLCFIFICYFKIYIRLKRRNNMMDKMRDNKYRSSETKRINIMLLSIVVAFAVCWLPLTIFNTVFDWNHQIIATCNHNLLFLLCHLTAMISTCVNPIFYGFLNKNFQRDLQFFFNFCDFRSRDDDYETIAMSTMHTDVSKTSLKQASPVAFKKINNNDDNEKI
Procedure, shortened: (§1)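 Stable COS7 lines expressing Y1R-, Y2R- or Y5R-eYFP plus chimeric Δ6Gαqi4myr, loaded with 2.4 μM Fluo2-AM in HBSS/20 mM HEPES/2.5 mM probenecid pH 7.4. After 20 s baseline, DMSO or 30 μM compound added, NPY added 110 s later, 140 s run. Read at ex 485/em 525 nm. Signal taken as x-fold over basal, normalized to 1 μM NPY maximum. N ≥ 3.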

[2] = molecular target: T2, Neuropeptide Y receptor type 4 (Homo sapiens, UniProt P50391); test: Displacement of [125I]-PP from human NPY4R expressed in HEK293 cell membranes assessed as remaining radioligand binding incubated for 5 hrs using 180 pM [125I]-PP by microBeta scintillation counting assay; conditions: Cell membrane
Procedure, shortened: (§2)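 Membranes from stable HEK293 Y4R-eYFP cells, 0.3 μg in HEPES buffer (25 mM HEPES, […], 1 mM MgCl2, Pefabloc, pH 7.4) with DMSO or compound. Incubated with 60 or 180 pM human ¹²⁵I-PP for 5 h at room temperature. Nonspecific binding set with 1 μM PP. Bound ligand collected on PEI-soaked GF/C filters and counted by scintillation.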

[3] = molecular target: T2, Neuropeptide Y receptor type 4; test: Inhibition of 100 nM PP-induced receptor internalization of eYFP-tagged human NPY4R expressed in HEK293 cells at 30 uM after 30 mins by fluorescence microscopy; type: cell-based; conditions: filed as allosteric antagonist
Procedure, shortened: (§3)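 HEK293 cells stably expressing Y4R-eYFP, nuclei stained with Hoechst. Cells given 30 μM compound or DMSO in OptiMEM, then 10 or 100 nM PP (or medium) for 30 min at 37 °C. eYFP imaged at a fixed 400 ms exposure. Cell-surface fluorescence quantified as pixel intensity, normalized to unstimulated DMSO control.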

[4] = molecular target: T2, Neuropeptide Y receptor type 4; test: Inhibition of 10 nM PP-induced receptor internalization of eYFP-tagged human NPY4R expressed in HEK293 cells at 30 uM after 30 mins by fluorescence microscopy; type: cell-based; conditions: filed as allosteric antagonist; procedure, shortened: as §3
COS7 [5] = test: Allosteric antagonist activity at human NPY4R chimera containing NPY1R transmembrane helix 2 expressed in COS7 cells co-expressing Gqi5-alpha assessed as inhibition of PP-induced Ca2+ flux at 15 uM by Fluo-2 AM dye based fluorescent assay; type: cell-based
Procedure, shortened: (§4)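 Y4R/Y1R chimeras carrying Y1R TM1, TM2 or ECL2 segments, C-terminal eYFP, transiently cotransfected with Δ6Gαqi4myr in COS7 cells. Fluo2-AM Ca²⁺ flux. 15 μM antagonist or DMSO added, followed by PP. Reduction in PP response given relative to DMSO control, normalized to 1 μM PP.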

[6] = molecular target: T2, Neuropeptide Y receptor type 4; test: Allosteric antagonist activity at […]-tagged human NPY4R expressed in COS7 cells co-expressing Gqi5-alpha assessed as inhibition of PP-induced Ca2+ flux by Fluo-2 AM dye based fluorescent assay relative to control; type: functional, cell-based
[7] = molecular target: T2, Neuropeptide Y receptor type 4; test: Displacement of [125I]-PP from human NPY4R expressed in HEK293 cell membranes incubated for 5 hrs by microBeta scintillation counting assay; conditions: Cell membrane, filed as allosteric antagonist; procedure, shortened: as §2
[8] = molecular target: T3, Neuropeptide Y receptor type 5 (Homo sapiens) (UniProt Q15761); test: Allosteric antagonist activity at […]-tagged human NPY5R expressed in COS7 cells co-expressing Gqi5-alpha assessed as inhibition of NPY-induced Ca2+ flux at 30 uM by Fluo-2 AM dye based fluorescent assay; type: functional, cell-based; procedure, shortened: as §1
T3 sequence (whole entry): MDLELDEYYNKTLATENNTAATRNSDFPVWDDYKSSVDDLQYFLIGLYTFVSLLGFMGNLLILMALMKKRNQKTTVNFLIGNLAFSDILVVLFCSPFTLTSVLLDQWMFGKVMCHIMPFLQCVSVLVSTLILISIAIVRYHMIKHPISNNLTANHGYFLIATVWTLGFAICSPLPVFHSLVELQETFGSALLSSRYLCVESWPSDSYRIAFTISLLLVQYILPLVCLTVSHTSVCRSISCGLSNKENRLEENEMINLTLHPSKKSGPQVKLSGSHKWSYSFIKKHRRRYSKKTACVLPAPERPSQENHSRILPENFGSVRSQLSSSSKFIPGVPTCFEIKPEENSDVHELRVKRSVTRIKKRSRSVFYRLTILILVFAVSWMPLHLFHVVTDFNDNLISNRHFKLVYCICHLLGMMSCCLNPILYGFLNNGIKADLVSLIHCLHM

[9] = molecular target: T2, Neuropeptide Y receptor type 4; test: Displacement of [125I]-PP from human NPY4R expressed in HEK293 cell membranes assessed as remaining radioligand binding incubated for 5 hrs using 60 pM [125I]-PP by microBeta scintillation counting assay; conditions: Cell membrane, filed as allosteric antagonist; procedure, shortened: as §2
[10] = molecular target: T4, Neuropeptide Y receptor type 2 (Homo sapiens) (UniProt P49146); test: Allosteric antagonist activity at […]-tagged human NPY2R expressed in COS7 cells co-expressing Gqi5-alpha assessed as inhibition of NPY-induced Ca2+ flux at 30 uM by Fluo-2 AM dye based fluorescent assay; type: functional, cell-based; procedure, shortened: as §1
T4 sequence (whole entry): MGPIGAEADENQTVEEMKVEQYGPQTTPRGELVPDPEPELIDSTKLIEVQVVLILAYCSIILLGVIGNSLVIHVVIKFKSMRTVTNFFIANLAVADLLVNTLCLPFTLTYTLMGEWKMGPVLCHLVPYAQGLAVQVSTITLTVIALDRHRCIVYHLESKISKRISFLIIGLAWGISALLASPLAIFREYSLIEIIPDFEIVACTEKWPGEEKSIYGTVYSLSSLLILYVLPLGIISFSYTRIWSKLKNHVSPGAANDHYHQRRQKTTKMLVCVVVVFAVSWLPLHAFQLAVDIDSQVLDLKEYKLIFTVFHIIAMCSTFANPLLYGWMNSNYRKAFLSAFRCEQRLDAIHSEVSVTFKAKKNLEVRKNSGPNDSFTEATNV

[11] = molecular target: T2, Neuropeptide Y receptor type 4; test: Inhibition of receptor internalization of eYFP-tagged human NPY4R expressed in HEK293 cells at 30 uM after 30 mins by fluorescence microscopy; type: cell-based; procedure, shortened: as §3
COS7 [12] = test: Allosteric antagonist activity at human NPY4R chimera containing NPY1R extracellular loop 2 expressed in COS7 cells co-expressing Gqi5-alpha assessed as inhibition of PP-induced Ca2+ flux at 15 uM by Fluo-2 AM dye based fluorescent assay; type: cell-based; procedure, shortened: as §4
COS7 [13] = test: Allosteric antagonist activity at human NPY4R chimera containing NPY1R transmembrane helix 1 expressed in COS7 cells co-expressing Gqi5-alpha assessed as inhibition of PP-induced Ca2+ flux at 15 uM by Fluo-2 AM dye based fluorescent assay; type: cell-based; procedure, shortened: as §4
[14] = molecular target: T2, Neuropeptide Y receptor type 4; test: Allosteric antagonist activity at human NPY4R expressed in HEK293 cells assessed as reduction in PP-induced arrestin-3 recruitment at 30 uM measured after 30 mins by BRET assay; type: cell-based; conditions: filed as allosteric antagonist
Procedure, shortened: (§5)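 BRET in HEK293 cells transiently expressing Y4R-Rluc8 and venus-arr3. Pretreated with 30 μM compound or DMSO, then read continuously for 30 min after 100 nM PP. Fluorescence/luminescence ratio, unstimulated control subtracted to give netBRET. Rate constant k from a one-phase association fit. N ≥ 4, unpaired t-test.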

[15] = molecular target: T2, Neuropeptide Y receptor type 4; test: Allosteric antagonist activity at human NPY4R expressed in HEK293 cells assessed as reduction in rate of PP-induced arrestin-3 recruitment at 30 uM measured after 30 mins by BRET assay; type: cell-based; conditions: filed as allosteric antagonist; procedure, shortened: as §5
[16] = molecular target: T5, Neuropeptide Y receptor type 1 (Mus musculus) (UniProt Q04573); test: Allosteric antagonist activity at NPY1R in mouse descending colon mucosa assessed as reduction in PYY-induced ion transport at 0.3 to 30 uM by electrophysiology; conditions: dose 0.3-30 µM
T5 sequence (whole entry): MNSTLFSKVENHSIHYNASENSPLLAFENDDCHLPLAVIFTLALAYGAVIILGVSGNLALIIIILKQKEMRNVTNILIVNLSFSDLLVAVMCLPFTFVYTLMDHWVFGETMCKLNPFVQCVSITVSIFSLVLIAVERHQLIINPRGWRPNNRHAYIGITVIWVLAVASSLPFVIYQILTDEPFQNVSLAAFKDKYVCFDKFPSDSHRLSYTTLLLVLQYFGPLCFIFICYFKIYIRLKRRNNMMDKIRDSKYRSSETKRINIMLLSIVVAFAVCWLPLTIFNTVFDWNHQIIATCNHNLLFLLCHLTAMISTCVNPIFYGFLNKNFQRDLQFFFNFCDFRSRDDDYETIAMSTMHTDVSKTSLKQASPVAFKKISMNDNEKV

[17] = molecular target: T6, Neuropeptide Y receptor type 2 (Mus musculus) (UniProt P97295); test: Allosteric antagonist activity at NPY2R in mouse descending colon mucosa assessed as reduction in PYY-induced ion transport at 0.3 to 30 uM by electrophysiology; conditions: dose 0.3-30 µM
T6 sequence (whole entry): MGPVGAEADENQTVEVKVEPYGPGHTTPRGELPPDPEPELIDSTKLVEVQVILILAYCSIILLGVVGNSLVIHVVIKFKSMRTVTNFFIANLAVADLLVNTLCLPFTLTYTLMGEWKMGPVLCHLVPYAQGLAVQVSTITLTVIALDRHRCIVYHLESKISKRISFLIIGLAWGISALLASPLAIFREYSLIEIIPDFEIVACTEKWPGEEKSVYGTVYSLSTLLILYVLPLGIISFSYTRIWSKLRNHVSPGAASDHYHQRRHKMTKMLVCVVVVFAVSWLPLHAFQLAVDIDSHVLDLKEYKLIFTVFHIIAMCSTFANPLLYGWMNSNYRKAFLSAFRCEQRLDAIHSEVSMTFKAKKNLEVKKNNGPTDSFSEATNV

[18] = molecular target: T5, Neuropeptide Y receptor type 1 (Mus musculus); test: Allosteric antagonist activity at NPY1R in mouse descending colon mucosa assessed as reduction in PYY-induced ion transport at 30 uM by electrophysiology
[19] = molecular target: T6, Neuropeptide Y receptor type 2 (Mus musculus); test: Allosteric antagonist activity at NPY2R in mouse descending colon mucosa assessed as reduction in PYY-induced ion transport at 30 uM by electrophysiology

T2 sequence (P50391 whole entry): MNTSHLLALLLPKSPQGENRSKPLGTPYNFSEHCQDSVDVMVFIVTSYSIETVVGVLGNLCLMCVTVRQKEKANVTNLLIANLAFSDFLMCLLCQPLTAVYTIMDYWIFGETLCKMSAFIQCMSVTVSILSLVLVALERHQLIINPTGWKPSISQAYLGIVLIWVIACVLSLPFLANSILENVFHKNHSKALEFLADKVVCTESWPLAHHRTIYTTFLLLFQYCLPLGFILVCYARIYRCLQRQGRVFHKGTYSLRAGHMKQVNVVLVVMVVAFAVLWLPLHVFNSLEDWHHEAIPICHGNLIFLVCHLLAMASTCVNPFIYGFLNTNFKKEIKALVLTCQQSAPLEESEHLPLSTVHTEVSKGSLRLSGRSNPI

Compound: CS(=O)(=O)N1CCCCC1C(=O)Nc1nc2cc3c(cc2s1)OCCO3 (racemic)
- inhibition [1]: inactive
- inhibition [2]: inactive
- inhibition [3]: Active
- inhibition [4]: Active
- inhibition (COS7 [5]): inactive
- IC50 ([6]; read-out: IC50): 4 µM
- inhibition [7]: Dose-dependent effect
- inhibition [8]: inactive
- Activity [9]: 15%
- inhibition [10]: inactive
- inhibition [11]: inactive
- inhibition (COS7 [12]): inactive
- inhibition (COS7 [13]): inactive
- inhibition [14]: Active
- inhibition [15]: Active

Compound: CS(=O)(=O)N1CCCC[C@@H]1C(=O)Nc1nc2cc3c(cc2s1)OCCO3
- pIC50 [6]: inactive
- IC50 ([6]; cos7): Not Active
- inhibition [16]: inactive
- inhibition [17]: inactive
- inhibition [18]: inactive
- inhibition [19]: inactive
